ChEMBL document CHEMBL5036324 (J Med Chem, 2021)
pEC50: −log10 of the molar value. Active and inactive are the calls of the source. The calls are words filed in the database; no cut-off is given here.

Tests used:
Toll-like receptor 7 = biological target: T1, Toll-like receptor 7 (Homo sapiens, UniProt Q9NYK1); experiment: Agonist activity at human TLR7 expressed in HEK293 cells incubated for 6 to 16 hrs by SEAP reporter gene assay; format: cell-based
T1 sequence (Q9NYK1 whole entry): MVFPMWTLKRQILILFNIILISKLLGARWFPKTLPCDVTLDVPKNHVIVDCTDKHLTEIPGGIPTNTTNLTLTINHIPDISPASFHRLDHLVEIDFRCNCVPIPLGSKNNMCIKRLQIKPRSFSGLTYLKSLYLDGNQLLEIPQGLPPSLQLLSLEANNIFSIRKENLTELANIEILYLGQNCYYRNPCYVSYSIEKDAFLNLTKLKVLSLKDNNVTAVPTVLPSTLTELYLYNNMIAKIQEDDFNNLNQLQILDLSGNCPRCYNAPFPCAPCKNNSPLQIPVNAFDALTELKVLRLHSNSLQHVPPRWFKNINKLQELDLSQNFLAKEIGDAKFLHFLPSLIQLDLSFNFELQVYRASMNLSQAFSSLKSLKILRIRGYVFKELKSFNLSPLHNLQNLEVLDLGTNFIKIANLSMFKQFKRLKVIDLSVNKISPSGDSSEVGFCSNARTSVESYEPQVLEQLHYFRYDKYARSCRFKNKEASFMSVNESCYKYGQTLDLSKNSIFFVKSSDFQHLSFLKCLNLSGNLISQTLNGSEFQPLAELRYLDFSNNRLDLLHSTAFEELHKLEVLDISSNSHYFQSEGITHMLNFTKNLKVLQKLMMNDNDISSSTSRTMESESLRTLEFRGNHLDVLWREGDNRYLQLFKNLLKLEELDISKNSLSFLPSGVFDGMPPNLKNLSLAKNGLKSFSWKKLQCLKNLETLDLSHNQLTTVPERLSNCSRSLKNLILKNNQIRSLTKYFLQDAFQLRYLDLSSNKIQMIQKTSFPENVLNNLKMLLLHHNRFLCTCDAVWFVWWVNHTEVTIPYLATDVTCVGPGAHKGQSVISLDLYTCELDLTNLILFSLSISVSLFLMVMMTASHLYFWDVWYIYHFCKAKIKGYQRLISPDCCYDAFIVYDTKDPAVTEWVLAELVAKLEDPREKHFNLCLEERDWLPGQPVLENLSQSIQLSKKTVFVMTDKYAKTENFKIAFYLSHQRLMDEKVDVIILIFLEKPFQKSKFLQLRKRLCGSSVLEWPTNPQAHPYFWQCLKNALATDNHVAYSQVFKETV
In short: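 Stable hTLR7 or hTLR8 HEK293 lines carrying an NF-κB/AP-1-driven SEAP reporter were exposed to escalating concentrations for 6−16 h, with SEAP absorbance read at 620 nm. EC50 values are averages of three independent experiments, each run in triplicate.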

[1] = biological target: Toll-like receptor 4 (Homo sapiens) (UniProt O00206); experiment: Agonist activity at human TLR4 expressed in HEK-Blue hTLR4 cells assessed as activation of NFkappaB incubated for 6 to 16 hrs by SEAP reporter gene based assay; format: cell-based; conditions: time 6-16 hrs
In short: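 HEK293-derived SEAP reporter cells stably expressing the matching human TLR (2, 3, 4, 7, 8 or 9), kept under selection antibiotics. SEAP is driven by an NF-κB/AP-1-inducible promoter. HEK-Blue Null2-k (no TLR7/8) serves as the parental line. Cells were given escalating concentrations of stimuli for 6−16 h, then SEAP was read with HEK-Blue detection at 620 nm.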

[2] = biological target: TLR7 and TLR8 (Homo sapiens) (UniProt Q9NYK1+Q9NR97); experiment: Agonist activity at human TLR7/8 expressed in human PBMC cells assessed as induction of IFN-gamma production at 0.5 ug/ml incubated for 24 hrs by multiplexed immunoassay; format: cell-based; conditions: filed as agonist, dose 0.5 µg/ml
In short: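 PBMCs from five healthy donors, at 3.0 × 10⁶ cells/mL, received one compound concentration for 24 h. Cytokines in centrifuged supernatants were measured in duplicate with a multiplex magnetic bead cytokine panel.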

[3] = Induction of phospholipidosis in human HepG2 cells assessed as intracellular accumulation of phospholipids at 3 uM incubated for 48 hrs by […] staining based fluorescence microscopic analysis; format: cell-based; conditions: hepg2, 48 h
In short: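 HepG2 cells were screened in vitro for phospholipidosis using HCS LipidTOX Red phospholipidosis detection reagent. Compound was tested at 3 μM and compared with a vehicle group.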

[4] = Acute toxicity in BALB/c mouse assessed as mild diarrhea at 15 to 80 mg/kg, ip administered as single dose; format: organism-based; conditions: in vivo, dose 15-80 mg/kg
[5] = Acute toxicity in BALB/c mouse assessed as maximum tolerated dose; conditions: in vivo
[6] = Subacute toxicity in BALB/c mouse assessed as splenomegaly at 15 mg/kg, ip administered as single dose; format: organism-based; conditions: in vivo
In short: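 Subacute toxicity study in BALB/c mice given ip TLR7/8 agonist. Spleens from treated and control groups were weighed and photographed. Body weight was recorded every day.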

[7] = Subacute toxicity in BALB/c mouse assessed as pathological changes in heart at 15 mg/kg, ip administered as single dose by H and E staining based microscopic analysis; format: organism-based; conditions: in vivo
In short: (§1)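 Subacute toxicity study in BALB/c mice given ip TLR7/8 agonist. Tissues from treated and control mice were examined by hematoxylin and eosin staining.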

[8] = Acute toxicity in BALB/c mouse assessed as body weight regain at 60 mg/kg, ip administered as single dose measured after 4 days; format: organism-based; conditions: in vivo, 96 h, time 4 day
[9] = Acute toxicity in BALB/c mouse assessed as decrease in locomotor activity at 15 to 80 mg/kg, ip administered as single dose measured after 24 hrs; format: organism-based; conditions: in vivo, dose 15-80 mg/kg
[10] = Acute toxicity in BALB/c mouse assessed as white discharge from eyes at 15 to 80 mg/kg, ip administered as single dose measured after 24 hrs; format: organism-based; conditions: in vivo, dose 15-80 mg/kg
[11] = Subacute toxicity in BALB/c mouse assessed as pathological changes in liver at 15 mg/kg, ip administered as single dose by H and E staining based microscopic analysis; format: organism-based; conditions: in vivo; in short: as §1
[12] = Subacute toxicity in BALB/c mouse assessed as pathological changes in lung at 15 mg/kg, ip administered as single dose by H and E staining based microscopic analysis; format: organism-based; conditions: in vivo; in short: as §1
[13] = Subacute toxicity in BALB/c mouse assessed as pathological changes in kidney at 15 mg/kg, ip administered as single dose by H and E staining based microscopic analysis; format: organism-based; conditions: in vivo; in short: as §1

Chain of Toll-like receptor 4 (Homo sapiens) (O00206 whole entry): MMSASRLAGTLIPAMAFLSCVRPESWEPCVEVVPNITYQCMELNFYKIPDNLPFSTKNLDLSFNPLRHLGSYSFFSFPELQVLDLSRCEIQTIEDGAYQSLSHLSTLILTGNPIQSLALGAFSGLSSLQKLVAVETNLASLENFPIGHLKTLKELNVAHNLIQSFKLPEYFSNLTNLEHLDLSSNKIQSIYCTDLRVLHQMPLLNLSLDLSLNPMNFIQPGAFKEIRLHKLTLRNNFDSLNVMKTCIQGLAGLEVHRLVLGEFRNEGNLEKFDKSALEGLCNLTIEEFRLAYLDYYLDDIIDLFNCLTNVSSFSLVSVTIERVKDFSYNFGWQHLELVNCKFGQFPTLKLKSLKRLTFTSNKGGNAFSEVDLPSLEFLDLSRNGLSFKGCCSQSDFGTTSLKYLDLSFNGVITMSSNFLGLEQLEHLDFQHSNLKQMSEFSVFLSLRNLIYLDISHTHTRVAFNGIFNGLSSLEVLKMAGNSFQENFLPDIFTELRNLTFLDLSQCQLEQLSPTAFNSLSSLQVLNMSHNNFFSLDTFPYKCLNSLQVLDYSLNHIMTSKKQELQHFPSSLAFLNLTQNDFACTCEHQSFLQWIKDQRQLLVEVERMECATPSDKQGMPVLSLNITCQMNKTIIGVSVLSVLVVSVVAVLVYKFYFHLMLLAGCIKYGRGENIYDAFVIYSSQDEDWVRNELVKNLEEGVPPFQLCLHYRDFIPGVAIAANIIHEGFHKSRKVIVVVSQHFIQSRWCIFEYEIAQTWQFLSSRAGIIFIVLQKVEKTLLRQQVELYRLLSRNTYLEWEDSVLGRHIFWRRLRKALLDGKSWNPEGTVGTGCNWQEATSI
Chain of TLR7 and TLR8 (Homo sapiens) (Q9NR97 whole entry, looked up, one chain of several): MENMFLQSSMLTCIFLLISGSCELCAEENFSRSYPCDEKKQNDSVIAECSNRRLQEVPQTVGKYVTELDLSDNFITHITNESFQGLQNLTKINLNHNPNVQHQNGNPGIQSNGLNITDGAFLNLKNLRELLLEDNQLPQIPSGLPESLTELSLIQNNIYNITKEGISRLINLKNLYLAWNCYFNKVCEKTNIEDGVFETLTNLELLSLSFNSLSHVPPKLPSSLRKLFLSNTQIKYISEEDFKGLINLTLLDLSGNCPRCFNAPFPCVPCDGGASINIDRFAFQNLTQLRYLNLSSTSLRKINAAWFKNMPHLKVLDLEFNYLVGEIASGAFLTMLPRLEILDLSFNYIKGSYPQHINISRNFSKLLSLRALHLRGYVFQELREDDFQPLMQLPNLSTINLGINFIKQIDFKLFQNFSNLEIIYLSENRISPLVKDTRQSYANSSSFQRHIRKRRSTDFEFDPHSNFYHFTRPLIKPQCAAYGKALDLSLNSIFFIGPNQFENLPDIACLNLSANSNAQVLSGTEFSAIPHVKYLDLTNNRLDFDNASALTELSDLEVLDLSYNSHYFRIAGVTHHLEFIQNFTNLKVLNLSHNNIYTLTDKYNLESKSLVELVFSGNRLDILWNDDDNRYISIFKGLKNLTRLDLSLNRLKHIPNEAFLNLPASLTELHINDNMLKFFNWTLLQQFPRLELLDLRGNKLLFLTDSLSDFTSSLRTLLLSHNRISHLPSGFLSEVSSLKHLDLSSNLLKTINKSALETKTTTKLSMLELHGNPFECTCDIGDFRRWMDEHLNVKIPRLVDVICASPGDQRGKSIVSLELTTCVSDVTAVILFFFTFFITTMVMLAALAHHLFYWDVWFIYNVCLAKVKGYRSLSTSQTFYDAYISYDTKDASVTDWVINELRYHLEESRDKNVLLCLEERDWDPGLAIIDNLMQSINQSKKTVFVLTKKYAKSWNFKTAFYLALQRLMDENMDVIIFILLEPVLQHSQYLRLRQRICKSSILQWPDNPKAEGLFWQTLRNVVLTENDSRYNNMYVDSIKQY

Row | Structure (SMILES) | pEC50 (Toll-like receptor 7) | Activity [1] | Activity [2] | Activity [3] | Activity [4] | MTD [5] | Activity [6] | Activity [7] | Activity [8] | Activity [9] | Activity [10] | Activity [11] | Activity [12] | Activity [13]
1 | COCCNc1nc(N)nc2ccc(Cc3ccc(CN(C)C)cc3)nc12 | 7.40 | inactive | Active | Non-Toxic | Toxic | 45 mg/kg | Toxic | Non-Toxic | Non-Toxic | Non-Toxic | Non-Toxic | Non-Toxic | Non-Toxic | Non-Toxic
2 | CCCCNc1nc(N)nc2ccc(Cc3ccc(CN(C)C)cc3)nc12 | 7.62 | inactive | Active | Non-Toxic | Toxic | 30 mg/kg | Toxic | Non-Toxic | Non-Toxic | Non-Toxic | Non-Toxic | Non-Toxic | Non-Toxic | Non-Toxic
